Test results published in ChEMBL document CHEMBL5653606 (J Pharmacol Exp Ther, 2011).
Activity calls are given as the source filed them.

Key:
[1] = target: T1, Fatty-acid amide hydrolase 1 (Mus musculus) (UniProt O08914); assay: Inhibition of FAAH in mouse brain at 10 uM in presence of FP-rhodamine by competitive activity-based protein profiling method; format: tissue-based
T1 sequence (whole entry): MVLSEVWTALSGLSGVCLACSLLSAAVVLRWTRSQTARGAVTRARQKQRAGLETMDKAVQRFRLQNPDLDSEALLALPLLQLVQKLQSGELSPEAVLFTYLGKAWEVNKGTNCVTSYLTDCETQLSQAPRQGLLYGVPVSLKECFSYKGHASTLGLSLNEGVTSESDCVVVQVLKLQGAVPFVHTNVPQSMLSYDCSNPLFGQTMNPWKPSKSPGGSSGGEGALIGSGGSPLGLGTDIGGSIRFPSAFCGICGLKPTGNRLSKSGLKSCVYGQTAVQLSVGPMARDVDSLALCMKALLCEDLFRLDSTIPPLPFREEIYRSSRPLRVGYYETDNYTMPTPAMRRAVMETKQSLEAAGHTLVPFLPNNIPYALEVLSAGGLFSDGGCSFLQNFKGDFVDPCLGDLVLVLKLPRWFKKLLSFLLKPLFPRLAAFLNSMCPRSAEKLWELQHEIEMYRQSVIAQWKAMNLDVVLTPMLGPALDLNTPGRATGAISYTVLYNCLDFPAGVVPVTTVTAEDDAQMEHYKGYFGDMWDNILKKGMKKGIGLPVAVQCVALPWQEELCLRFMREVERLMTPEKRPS
How it was run: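 Competitive ABPP on human and mouse brain, liver and heart proteomes (membrane and soluble fractions), exposed to compound at 10 or 100 μM or to DMSO. Serine hydrolases were then labeled with FP-rhodamine. Gels were read by fluorescence scanning, and loss of band labeling (FAAH or other hydrolases by kDa) was judged.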

[2] = target: T2, Fatty-acid amide hydrolase 1 (Rattus norvegicus) (UniProt P97612); assay: In vivo inhibition of FAAH in CFA induced Sprague-Dawley rat WBC assessed as elevation of AEA level at 0.1 to 10 mg/kg, po using 3H-labeled AEA as substrate; format: functional, organism-based; details: dose 0.1-10 mg/kg
T2 sequence (whole entry): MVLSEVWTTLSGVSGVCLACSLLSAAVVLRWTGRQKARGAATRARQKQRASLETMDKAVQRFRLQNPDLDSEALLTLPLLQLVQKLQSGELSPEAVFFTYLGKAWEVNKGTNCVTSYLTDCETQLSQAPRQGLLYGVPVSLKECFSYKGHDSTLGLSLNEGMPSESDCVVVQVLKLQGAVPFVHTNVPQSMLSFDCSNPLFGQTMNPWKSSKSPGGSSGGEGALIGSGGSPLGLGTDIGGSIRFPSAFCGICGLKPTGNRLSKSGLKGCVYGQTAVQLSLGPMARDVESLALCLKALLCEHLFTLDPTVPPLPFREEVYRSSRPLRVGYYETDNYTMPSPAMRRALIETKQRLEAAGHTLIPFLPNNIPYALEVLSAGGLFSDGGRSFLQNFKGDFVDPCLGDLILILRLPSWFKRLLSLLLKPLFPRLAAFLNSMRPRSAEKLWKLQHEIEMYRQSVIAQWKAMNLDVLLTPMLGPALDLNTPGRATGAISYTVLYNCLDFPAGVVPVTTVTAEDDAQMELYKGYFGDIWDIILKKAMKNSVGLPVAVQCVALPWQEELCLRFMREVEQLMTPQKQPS

[3] = target: T2, Fatty-acid amide hydrolase 1 (Rattus norvegicus); assay: In vivo inhibition of FAAH in CFA induced Sprague-Dawley rat brain assessed as elevation of NAE level at 0.1 to 10 mg/kg, po; format: functional, organism-based; details: dose 0.1-10 mg/kg
How it was run: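 Lipid (NAE) levels in rat brain and plasma measured by LC/MS after oral dosing in CFA rats; n = 3 rats/group. Time-course samples taken at 1, 2, 4, 8, 24 h after 1 mg/kg.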

[4] = Plasma concentration in CFA induced Sprague-Dawley rat at 0.1 mg/kg, po by LC/MS analysis; format: ADME, organism-based; details: in vivo
[5] = target: T2, Fatty-acid amide hydrolase 1 (Rattus norvegicus); assay: In vivo inhibition of FAAH in CFA induced Sprague-Dawley rat brain at 1 mg/kg, po measured for 1 to 24 hrs; format: functional, organism-based; details: time 1-24 hrs
How it was run: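 Brain and blood leukocyte membrane fractions from CFA rats after oral dosing. FAAH activity measured with 3H-labeled AEA substrate, quantifying released 3H-ethanolamine; n = 3 rats/group. Time course sampled at 1, 2, 4, 8, 24 h after 1 mg/kg.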

Rattus norvegicus [6] = assay: Antihyperalgesic activity in CFA induced Sprague-Dawley rat assessed as partial reduction of mechanical allodynia at 3 mg/kg, po in presence of CB1 antagonist SR141716 by von frey test; format: functional, organism-based
How it was run: (§1)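 Male Sprague-Dawley rats (200–250 g) given 150 μl CFA (1 mg/ml in mineral oil) intraplantar in the hind paw. Mechanical paw withdrawal thresholds read with Von Frey hairs on day 5 postinjection. Dosed orally as nanocrystalline suspension in 2% polyvinylpyrrolidone/0.15% SDS in water, 10 ml/kg. PWTs taken 4 h postdose for dose-response, or at 1, 2, 4, 8, 24 h for time course.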

Rattus norvegicus [7] = assay: Antihyperalgesic activity in CFA induced Sprague-Dawley rat assessed as partial reduction of mechanical allodynia at 3 mg/kg, po in presence of CB2 antagonist SR144528 by von frey test; format: functional, organism-based; how it was run: as §1
Rattus norvegicus [8] = assay: Antihyperalgesic activity in MIA induced Sprague-Dawley rat assessed as increased joint compression thresholds at 3 mg/kg, po administered once daily for 3 consecutive days and measured after 2 to 4 hrs; format: functional, organism-based; details: time 3.0 day
How it was run: (§2)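 Male Sprague-Dawley rats (220–270 g), isoflurane-anesthetized, given 2 mg MIA in 0.9% saline (50 μl) intra-articular into the knee. From day 14, oral dosing at 10 ml/kg once daily for 3 days in 4% 2-hydroxypropyl-β-cyclodextrin/1% ethanol in 0.01 M HCl. Celecoxib 30 mg/kg in 0.5% methylcellulose twice daily. Joint compression threshold by digital Randall-Selitto at 2 and 4 h postdose on days 1 and 3; n = 10/group.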

Rattus norvegicus [9] = assay: Antihyperalgesic activity in MIA induced Sprague-Dawley rat assessed as effect on pain behaviour in contralateral knee joint at 0.3 to 3 mg/kg, po administered once daily for 3 consecutive days; format: functional, organism-based; details: dose 0.3-3 mg/kg, time 3.0 day; how it was run: as §2
Rattus norvegicus [10] = assay: Antihyperalgesic activity in MIA induced Sprague-Dawley rat assessed as increased joint compression thresholds at 0.3 to 3 mg/kg, po administered for 1 day and measured after 2 to 4 hrs; format: functional, organism-based; details: dose 0.3-3 mg/kg; how it was run: as §2

O=C(Nc1cccnn1)N1CCC(=Cc2cccc(Oc3ccc(C(F)(F)F)cn3)c2)CC1
inactive: Activity (Rattus norvegicus [9])
active: inhibition [1] | inhibition [2] | inhibition [3] | inhibition [5] | Activity (Rattus norvegicus [6]) | Activity (Rattus norvegicus [7]) | Activity (Rattus norvegicus [8]) | Activity (Rattus norvegicus [10])
34.7 nM: concentration [4]
